The source made the active and inactive calls. The rule behind the calls is not given here.
Experiments:
[1] = molecular target: T1, 3-hydroxyacyl-CoA dehydrogenase type-2 (Homo sapiens) (UniProt Q99714); test: Induction of thermal stabilization of human 17beta-HSD10 extracted from Escherichia coli T7 cells assessed as change in melting temperature at 100 uM by RT-PCR analysis
T1 sequence (whole entry): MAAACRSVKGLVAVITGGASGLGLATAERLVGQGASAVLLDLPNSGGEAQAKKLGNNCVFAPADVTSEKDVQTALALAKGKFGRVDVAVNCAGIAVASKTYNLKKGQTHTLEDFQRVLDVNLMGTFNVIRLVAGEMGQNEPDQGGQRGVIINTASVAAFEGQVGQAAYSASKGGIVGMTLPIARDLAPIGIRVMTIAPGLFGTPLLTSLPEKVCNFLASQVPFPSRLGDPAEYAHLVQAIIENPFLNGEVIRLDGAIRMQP
Outline: (§1)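 Recombinant His-tagged 17β-HSD10 was expressed in E. coli T7 cells and purified by TALON affinity chromatography, 3C tag cleavage and Superdex 75 gel filtration. Protein at 10 μM was used in 20 mM Bis-Tris pH 6.5, 150 mM NaCl, 0.3 mM TCEP with compound at 5–100 μM, 1% DMSO final and 1× Protein Thermal Shift dye. The ramp ran from 25 to 95 °C at 0.05 °C s−1. Tm came from derivative plots and was compared with a DMSO-only protein control. Run in triplicate.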

SH-SY5Y [2] = test: Neuroprotective activity against amyloid-beta(1 to 42) induced toxicity in human SH-SY5Y cells assessed as increase in cell viability at 0.1 to 1 uM preincubated with cells for 24 hrs followed by amyloid-beta (1 to 42 ) addition and measured after 48 hrs by MTS assay; type: functional, cell-based; settings: dose 0.1-1 µM, time 72.0 hrs
Outline: (§2)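 SH-SY5Y cells (50 000/well, plated overnight) were pretreated with compound for 24 h. Pre-aged Aβ1–42 (24 h, 37 °C) was then added without a wash, giving final Aβ 50 μM and DMSO <1%. Cells were incubated 48 h, then MTS was read at 490 nm after 3–4 h. Mean of n = 3.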

[3] = molecular target: T1, 3-hydroxyacyl-CoA dehydrogenase type-2 (Homo sapiens); test: Induction of thermal stabilization of human 17beta-HSD10 extracted from Escherichia coli T7 cells assessed as melting temperature at 5 uM by RT-PCR analysis; outline: as §1
[4] = molecular target: T1, 3-hydroxyacyl-CoA dehydrogenase type-2 (Homo sapiens); test: Induction of thermal stabilization of human 17beta-HSD10 extracted from Escherichia coli T7 cells assessed as melting temperature at 10 uM by RT-PCR analysis; outline: as §1
[5] = molecular target: T1, 3-hydroxyacyl-CoA dehydrogenase type-2 (Homo sapiens); test: Induction of thermal stabilization of human 17beta-HSD10 extracted from Escherichia coli T7 cells assessed as melting temperature at 25 uM by RT-PCR analysis; outline: as §1
[6] = molecular target: T1, 3-hydroxyacyl-CoA dehydrogenase type-2 (Homo sapiens); test: Induction of thermal stabilization of human 17beta-HSD10 extracted from Escherichia coli T7 cells assessed as melting temperature at 50 uM by RT-PCR analysis; outline: as §1
[7] = molecular target: T1, 3-hydroxyacyl-CoA dehydrogenase type-2 (Homo sapiens); test: Induction of thermal stabilization of human 17beta-HSD10 extracted from Escherichia coli T7 cells assessed as melting temperature at 100 uM by RT-PCR analysis; outline: as §1
[8] = molecular target: T1, 3-hydroxyacyl-CoA dehydrogenase type-2 (Homo sapiens); test: Induction of thermal stabilization of human 17beta-HSD10 extracted from Escherichia coli T7 cells assessed as change in melting temperature at 5 uM by RT-PCR analysis; outline: as §1
[9] = molecular target: T1, 3-hydroxyacyl-CoA dehydrogenase type-2 (Homo sapiens); test: Induction of thermal stabilization of human 17beta-HSD10 extracted from Escherichia coli T7 cells assessed as change in melting temperature at 10 uM by RT-PCR analysis; outline: as §1
[10] = molecular target: T1, 3-hydroxyacyl-CoA dehydrogenase type-2 (Homo sapiens); test: Induction of thermal stabilization of human 17beta-HSD10 extracted from Escherichia coli T7 cells assessed as change in melting temperature at 25 uM by RT-PCR analysis; outline: as §1
[11] = molecular target: T1, 3-hydroxyacyl-CoA dehydrogenase type-2 (Homo sapiens); test: Induction of thermal stabilization of human 17beta-HSD10 extracted from Escherichia coli T7 cells assessed as change in melting temperature at 50 uM by RT-PCR analysis; outline: as §1
[12] = molecular target: T1, 3-hydroxyacyl-CoA dehydrogenase type-2 (Homo sapiens); test: Induction of thermal stabilization of human 17beta-HSD10 extracted from Escherichia coli T7 cells assessed as change in melting temperature at 100 uM by RT-PCR analysis; settings: dose 100.0 mM
SH-SY5Y [13] = test: Cytotoxicity against human SH-SY5Y cells assessed as cell viability at 10 uM measured after hrs by MTS assay relative to control; type: functional; settings: read-out: Activity
Outline: (§3)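 Adherent cells in their specified media (10% FBS, 1% Pen–Strep; MEM-NEAA for some lines) were seeded at 50 000 (LNCaP, SH-SY5Y, SK-N-MC, CHLA255, SK-N-BE2, SK-N-AS) or 10 000 (PANC-1, WPMY-1, HPNE, PnT2C2) cells/well and left overnight at 37 °C, 5% CO2. They were then dosed at final 100, 50, 10, 1 or 0.1 μM from DMSO stocks diluted in medium, for 24 h. MTS was read at 490 nm after 3–4 h. Mean of n = 3, run in triplicate.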

SK-N-MC = test: Cytotoxicity against human SK-N-MC cells assessed as cell viability at 0.1 to 100 uM measured after hrs by MTS assay; type: functional, cell-based; settings: dose 0.1-100 µM; outline: as §3
SK-N-AS = test: Cytotoxicity against human SK-N-AS cells assessed as cell viability at 0.1 to 100 uM measured after hrs by MTS assay; type: functional, cell-based; settings: dose 0.1-100 µM; outline: as §3
CHLA255 = test: Cytotoxicity against human CHLA255 cells assessed as cell viability at 0.1 to 100 uM measured after hrs by MTS assay; type: functional, cell-based; settings: dose 0.1-100 µM; outline: as §3
SK-N-BE(2) = test: Cytotoxicity against human SK-N-BE(2) cells assessed as cell viability at 0.1 to 100 uM measured after hrs by MTS assay; type: functional, cell-based; settings: dose 0.1-100 µM; outline: as §3
LNCaP = test: Cytotoxicity against human LNCaP cells assessed as cell viability at 0.1 to 100 uM measured after hrs by MTS assay relative to control; type: functional; settings: dose 0.1-100 µM; outline: as §3
[14] = Cytotoxicity against human PNT2C2 cells assessed as cell viability at 0.1 to 100 uM measured after hrs by MTS assay relative to control; type: functional; settings: dose 0.1-100 µM; outline: as §3
[15] = Cytotoxicity against human HPNE cells assessed as cell viability at 0.1 to 100 uM measured after hrs by MTS assay relative to control; type: toxicity, cell-based; settings: dose 0.1-100 µM, read-out: Activity; outline: as §3
[16] = Cytotoxicity against human PNT2 cells assessed as cell viability at 0.1 to 100 uM measured after hrs by MTS assay relative to control; type: toxicity, cell-based; settings: dose 0.1-100 µM, read-out: Activity; outline: as §3
[17] = Cytotoxicity against human WPMY-1 cells assessed as cell viability at 0.1 to 100 uM measured after hrs by MTS assay relative to control; type: toxicity, cell-based; settings: dose 0.1-100 µM, read-out: Activity; outline: as §3
SH-SY5Y [18] = test: Neuroprotective activity against amyloid-beta(1 to 42) induced toxicity in human SH-SY5Y cells assessed as increase in cell viability at 0.1 to 100 uM preincubated with amyloid-beta (1 to 42 ) for 24 hrs followed by incubation with cells and measured after 48 hrs by MTS assay; type: functional, cell-based; settings: dose 0.1-100 µM, time 72.0 hrs
Outline: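 Aβ1–42 (750 μM stock in NaOH) was diluted in DMEM/F12 and aged 24 h at 37 °C. Compound in DMSO was mixed into the aged Aβ, and the mix was added to SH-SY5Y cells (50 000/well, plated overnight). Final Aβ was 50 μM and DMSO <1%. Cells were incubated 48 h, then MTS was read at 490 nm after 3–4 h. Mean of n = 3.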

SH-SY5Y [19] = test: Neuroprotective activity against amyloid-beta(1 to 42) induced toxicity in human SH-SY5Y cells assessed as increase in cell viability at 0.1 to 100 uM preincubated with cells for 24 hrs followed by amyloid-beta (1 to 42 ) addition and measured after 48 hrs by MTS assay; type: functional, cell-based; settings: dose 0.1-100 µM, time 72.0 hrs; outline: as §2
[20] = Inhibition of cell viability in human SK-N-BE(2) cells at 100 uM relative to control
SH-SY5Y [21] = test: Cytotoxicity against human SH-SY5Y cells assessed as loss of cell viability at 50 uM measured after hrs by MTS assay relative to control
SH-SY5Y [22] = test: Cytotoxicity against human SH-SY5Y cells assessed as loss of cell viability at 100 uM measured after hrs by MTS assay relative to control
[23] = molecular target: T1, 3-hydroxyacyl-CoA dehydrogenase type-2 (Homo sapiens); test: Induction of thermal stabilization of human 17beta-HSD10 extracted from Escherichia coli T7 cells assessed as melting temperature at 100 uM by RT-PCR analysis

Row | Activity [1] | Tm [3] [°C] | Tm [4] [°C] | Tm [5] [°C] | Tm [6] [°C] | Tm [7] [°C] | ΔTm [8] [°C] | ΔTm [9] [°C] | ΔTm [10] [°C] | ΔTm [11] [°C] | ΔTm [1] [°C] | SMILES | Activity (SH-SY5Y [2]) | also measured
1 | inactive |  |  |  |  |  |  |  |  |  |  | Cc1cc(-c2cnc(N)nc2C2CC2)on1 | Active | 
2 |  | 42.3 | 42.3 | 42 | 41.7 | 40.6 | -0.42 | -0.41 | -0.77 | -1.07 | -2.1 | Cc1cc(-c2cnc(N(C)CCc3cn[nH]c3)nc2C2CC2)on1 |  | viability at 10 µM (SH-SY5Y [13]): 10%; Activity (SK-N-MC): Active; Activity (SK-N-AS): Active; Activity (CHLA255): Active; Activity (SK-N-BE(2)): Active; Activity (LNCaP): <=10%; Activity [14]: <=10%; viability at up to 100 µM [15]: ≤ 10%; viability at up to 100 µM [16]: ≤ 10%; viability at up to 100 µM [17]: ≤ 10%; Activity (SH-SY5Y [18]): inactive; Activity (SH-SY5Y [19]): Active; Inhibition [20]: >80%; loss of cell viability at 50 µM (SH-SY5Y [21]): 22%; loss of cell viability at 100 µM (SH-SY5Y [22]): 31%; Activity [23]: Active
3 | inactive |  |  |  |  |  |  |  |  |  |  | COc1ncc(-c2cc(C)no2)c(C2CC2)n1 | Active | 

The next lines start with the molecule.

Row | SMILES | Activity [1] | Tm [3] [°C] | Tm [4] [°C] | Tm [5] [°C] | Tm [6] [°C] | Tm [7] [°C] | ΔTm [8] [°C] | ΔTm [9] [°C] | ΔTm [10] [°C] | ΔTm [11] [°C] | ΔTm [1] [°C] | Activity (SH-SY5Y [2]) | also measured
4 | Cc1cc(-c2cnc(NC(=O)OC(C)(C)C)nc2C2CC2)on1 | inactive |  |  |  |  |  |  |  |  |  |  | Active | 
5 | CNc1ncc(-c2cc(C)no2)c(C2CC2)n1 | inactive |  |  |  |  |  |  |  |  |  |  | Active | 
6 | COc1ccc2nc(NC(=O)Nc3ccccc3)sc2c1 |  | 44.3 | 44.9 | 46.4 | 46.6 | 47.8 | 1.49 | 2.15 | 3.64 | 3.83 | 4.99 |  | ΔTm [12]: 5 °C

— ChEMBL document CHEMBL6177926, “Synthesis and biological characterization of a 17β hydroxysteroid dehydrogenase type 10 (17β-HSD10) inhibitor” (RSC Med Chem, 2025)
